Our source for the IC50 and Activity values is ChEMBL document CHEMBL1143154, “Discovery of potent LPA2 (EDG4) antagonists as potential anticancer agents” (Bioorg Med Chem Lett, 2008).

In test [1] the target is T1, Lysophosphatidic acid receptor 2 (Homo sapiens, UniProt Q9HBW0). Kind of test: Antagonist activity at LPA2 expressed in RH7777 cells with Gi4-protein and aequorin by calcium mobilization assay. The test is classed as functional, cell-based. Put shortly:
(§1)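 Rat hepatoma RH7777 cells transiently transfected with aequorin, chimeric Gi4-protein and the LPA receptor subtype (LPA1, LPA2 or LPA3). Inhibition of LPA-induced receptor activation read as Ca2+ flux by flash luminescence in 384-well format; IC50 in μM, n = 2.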
In general terms: Calcium assays in cells follow changes in intracellular calcium, usually with a dye or a luminescent sensor.

For a further test, the system named is HCT-116. Kind of test: Inhibition of LPA-induced proliferation of human HCT116 cells after 24 hrs. The class given is functional, cell-based. The procedure, abridged: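 HCT-116 cells at 5000 cells/well in serum-free DMEM with 0.11% BSA. Test compound added at various concentrations, then LPA at a final 3 μM (HGF at a final 30 ng/ml as comparison stimulus). After 24 h incubation, viable cells measured by CellTiter-Glo luminescence.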

Test [2] has as its target T1, Lysophosphatidic acid receptor 2. Kind of test: Inhibition of LPA2-mediated Erk activation in human HCT116 assessed as inhibition of LPA-induced erk phosphorylation. Put shortly: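 HCT-116 cells at 90% confluence serum-starved 2 h, preincubated with compound at various concentrations 1 h at 37 °C, then stimulated with LPA 3 μM (HGF 30 ng/ml as counter-stimulus) for 12 min at 37 °C. Cells fixed, permeabilized, blocked 2 h; in-cell Western detection of p-Erk and total Erk simultaneously, p-Erk normalized to total Erk per well.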

Test [3] addresses T2, Lysophosphatidic acid receptor 3 (Homo sapiens, UniProt Q9UBY5).
T2 sequence (Q9UBY5 whole entry): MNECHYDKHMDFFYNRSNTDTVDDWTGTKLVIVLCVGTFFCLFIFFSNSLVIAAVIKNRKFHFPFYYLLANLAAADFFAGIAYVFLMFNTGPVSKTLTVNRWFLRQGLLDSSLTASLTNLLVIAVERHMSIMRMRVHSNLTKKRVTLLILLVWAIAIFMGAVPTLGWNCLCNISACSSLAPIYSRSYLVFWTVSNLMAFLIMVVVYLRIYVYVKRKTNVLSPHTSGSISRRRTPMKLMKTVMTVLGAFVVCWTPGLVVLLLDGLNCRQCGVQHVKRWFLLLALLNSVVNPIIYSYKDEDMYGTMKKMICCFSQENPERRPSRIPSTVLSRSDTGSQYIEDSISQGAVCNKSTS
The test can be described thus: Antagonist activity at LPA3 expressed in RH7777 cells with Gi4-protein and aequorin by calcium mobilization assay. The class given is functional, cell-based. The procedure, abridged: as §1

The target in test [4] is Lysophosphatidic acid receptor 1 (Homo sapiens, UniProt Q92633). Kind of test: Antagonist activity at LPA1 expressed in RH7777 cells with Gi4-protein and aequorin by calcium mobilization assay. The class given is functional, cell-based. Put shortly:
as §1

The target in test [5] is T1, Lysophosphatidic acid receptor 2. Kind of test: Antagonist activity at LPA2 assessed as inhibition of LPA-induced Ca2+ flux. The test is classed as functional. The procedure, abridged: as §1

T1 sequence (Q9HBW0 whole entry): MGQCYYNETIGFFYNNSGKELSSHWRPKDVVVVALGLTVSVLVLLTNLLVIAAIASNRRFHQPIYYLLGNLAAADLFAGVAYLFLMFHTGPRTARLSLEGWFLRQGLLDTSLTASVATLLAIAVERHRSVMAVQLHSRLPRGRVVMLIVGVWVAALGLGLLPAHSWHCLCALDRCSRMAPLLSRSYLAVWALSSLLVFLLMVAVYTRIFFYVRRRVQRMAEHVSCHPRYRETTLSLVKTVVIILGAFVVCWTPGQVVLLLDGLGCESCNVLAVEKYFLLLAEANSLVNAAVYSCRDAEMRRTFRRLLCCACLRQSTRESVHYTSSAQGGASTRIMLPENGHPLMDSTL
Chain of Lysophosphatidic acid receptor 1 (Q92633 whole entry): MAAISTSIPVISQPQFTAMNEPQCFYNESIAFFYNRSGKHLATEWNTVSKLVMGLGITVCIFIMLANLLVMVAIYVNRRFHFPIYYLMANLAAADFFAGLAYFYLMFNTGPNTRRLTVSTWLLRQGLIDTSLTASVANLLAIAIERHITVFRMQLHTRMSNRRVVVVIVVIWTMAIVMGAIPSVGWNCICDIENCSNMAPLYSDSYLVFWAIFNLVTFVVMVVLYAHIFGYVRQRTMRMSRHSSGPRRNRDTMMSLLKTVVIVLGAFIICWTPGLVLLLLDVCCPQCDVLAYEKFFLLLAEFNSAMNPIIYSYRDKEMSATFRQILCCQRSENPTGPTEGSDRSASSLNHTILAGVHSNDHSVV

As usually defined, the IC50 is the concentration that gives 50% inhibition. `CC[C@@H](CN1CCN(c2ccccc2OC)CC1)Nc1nc(C(F)(F)F)nc2ccccc12`: the concentration for half-maximal inhibition (IC50) in test [1] is > 30000 nM.

Regarding `COc1ccccc1N1CCN(CC(C)(C)Nc2nc(C(F)(F)F)nc3ccccc23)CC1`, the IC50 in test [1] is > 30000 nM.

Regarding `COc1ccccc1N1CCN(C[C@@H](C)Nc2nc(C(F)(F)F)nc3ccccc23)CC1`, the IC50 in test [1] was > 30000 nM.

Take `Cc1ccccc1N1CCN(C[C@H](C)Nc2nc(C(F)(F)F)nc3ccccc23)CC1`: in test [1], the IC50 worked out at 730 nM.

In the case of `Cc1csc2c(N[C@@H](C)CN3CCN(S(=O)(=O)c4ccc(Cl)c(Cl)c4)CC3)ncnc12`, the Activity result (with HCT-116; in test [2]) was “Dose-dependent effect” throughout. For the same molecule, the results for the IC50 in test [3], in test [1] and in test [4] were > 50000 nM, 17 nM and > 50000 nM, respectively.

Consider `Cc1ccc(S(=O)(=O)N2CCN(C[C@H](C)Nc3ncnc4c(C)csc34)CC2)cc1`, for which, in test [1], the IC50 was 170 nM.

As for `COc1ccccc1N1CCN(CCNc2nc(C(F)(F)F)nc3ccccc23)CC1`, the IC50 in test [1] is > 30000 nM.

In the case of `CCCCS(=O)(=O)N1CCN(C[C@H](C)Nc2ncnc3c(C)csc23)CC1`, in test [1], the IC50 was 6610 nM.

Consider `Cc1csc2c(N[C@@H](C)CN3CCN(S(=O)(=O)Cc4ccccc4)CC3)ncnc12`, for which the IC50 in test [1] stood at 1860 nM.

`Cc1ccccc1S(=O)(=O)N1CCN(C[C@H](C)Nc2ncnc3c(C)csc23)CC1`: in test [1], the IC50 came out at 730 nM.

For `Cc1csc2c(N[C@@H](C)CN3CCN(S(=O)(=O)c4cccc(Cl)c4)CC3)ncnc12`, the IC50 in test [1] turned out to be 35 nM.

As to `COc1ccccc1N1CCN(C[C@H](C)Nc2nc(C3CC3)nc3ccccc23)CC1`, the IC50 in test [1] came out at 3200 nM.

`Cc1ccccc1N1CCN(C[C@H](C)Nc2ncnc3c(C)csc23)CC1`: the IC50 was > 50000 nM in test [3], 260 nM in test [1] and > 50000 nM in test [4].

Take `Cc1cccc(S(=O)(=O)N2CCN(C[C@H](C)Nc3ncnc4c(C)csc34)CC2)c1`: in test [1], the IC50 is 310 nM.

For the molecule `CC(CN1CCN(c2ccc(F)cc2)CC1)Nc1nc(C2CC2)nc2ccccc12` (stereo not drawn), in test [5], the IC50 is 1700 nM.

`COc1ccccc1N1CCN(C[C@H](C)Nc2nc(C(F)(F)F)nc3ccccc23)CC1`: the IC50 in test [1] was 1300 nM.

With `COc1cc(OC)cc(C(=O)N(CCCc2ccccc2)Cc2ccc(Oc3ccccc3C(=O)O)cc2)c1`, the IC50 is 40 nM in test [3], > 50000 nM in test [1] and > 50000 nM in test [4].

Take `Cc1noc(-c2ccccc2)c1NC(=O)OC(C)c1ccccc1` (stereo not drawn): the IC50 in test [3] is 12000 nM; in test [1], > 50000 nM; in test [4], 50 nM.
